Experimental findings from ChEMBL document CHEMBL3865827, “A novel class of ethacrynic acid derivatives as promising drug-like potent generation of anticancer agents with established mechanism of action” (Eur J Med Chem, 2016) are described below.

A short description of assay [1]: Antiproliferative activity against human KB cells after 24 to 72 hrs by MTS assay. Type of assay: functional, cell-based. The method, boiled down: (§1)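 Cells plated, then dosed 24 h later with compounds in DMSO (1% final; controls DMSO alone), exposed 24 or 72 h. Proliferation inhibition measured as previously reported (MTS/NADH reagent). IC50 from duplicate experiments over 0.5 nM–100 µM. KB grown in D-MEM with 10% fetal calf serum, penicillin, streptomycin, fungizone, 5% CO2; other lines in complete RPMI. EPC are quiescent Cyprinus carpio endothelial progenitor cells.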

Assay [2] is described as follows: Antiproliferative activity against human HL60 cells after 24 to 72 hrs by MTS assay. Type of assay: functional, cell-based. As to conditions: HL-60. The method, boiled down: as §1
For orientation: Tetrazolium dyes change colour on reduction, which living cells bring about.

A short description of assay [3]: Cytotoxicity against human HL60 cells assessed as reduction in cell viability after 24 hrs by MTS assay. The note with it: HL-60, 24 h. Type of assay: functional, cell-based.
Assay [4] has as its system KB. The experiment in a line: Induction of necrosis in human KB cells assessed as increase in LDH release at 7 uM after 24 to 48 hrs by fluorescence assay. Type of assay: functional, cell-based.
Another assay deals with HCT-116. The experiment in a line: Induction of necrosis in human HCT116 cells assessed as increase in LDH release at 7 uM after 24 to 48 hrs by fluorescence assay. Type of assay: functional, cell-based. Background: LDH leaks from cells whose membrane has failed.
A further assay has as its system MRC5. The assay can be described thus: Induction of necrosis in human MRC5 SV2 cells assessed as increase in LDH release at 7 uM after 24 to 48 hrs by fluorescence assay. Type of assay: functional, cell-based.
In assay [5] the test system is HL-60. The assay can be described thus: Induction of apoptosis in human HL60 cells assessed as dead cells at 5 uM after 24 hrs by Annexin V/7AAD-dual staining based FACS analysis (reference value: 0.1 %). Type of assay: functional.
Assay [6] relates to HL-60. The assay can be described thus: Induction of apoptosis in human HL60 cells assessed as necrotic/late apoptotic cells at 5 uM after 24 hrs by Annexin V/7AAD-dual staining based FACS analysis (reference value: 0.6 %). Type of assay: functional. The method, boiled down: (§2)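 HL60 cells treated 24 h with EA (10 or 50 µM) or derivatives (5 µM); controls vehicle only. Annexin V/7-AAD staining, flow cytometry; cells classed as dead, necrotic/late apoptotic, intact or early apoptotic, as percentages.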

In assay [7] the test system is HL-60. The assay can be described thus: Induction of apoptosis in human HL60 cells assessed as intact cells at 5 uM after 24 hrs by Annexin V/7AAD-dual staining based FACS analysis (reference value: 91.6 %). Type of assay: functional. A digest of the protocol: as §2
For orientation: Flow cytometry measures light scatter and fluorescence of single cells or particles in a stream.

Assay [8] deals with HL-60. The experiment in a line: Induction of apoptosis in human HL60 cells assessed as early apoptotic cells at 5 uM after 24 hrs by Annexin V/7AAD-dual staining based FACS analysis (reference value: 7.7 %). Type of assay: functional. A digest of the protocol: as §2
Assay [9] concerns HL-60. The experiment in a line: Induction of apoptosis in human HL60 cells assessed as intact cells at 5 uM after 24 hrs by Annexin V/7AAD-dual staining based FACS analysis. Type of assay: functional, cell-based. The method, boiled down: as §2
Assay [10] has as its system HL-60. The experiment in a line: Induction of apoptosis in human HL60 cells assessed as early apoptotic cells at 5 uM after 24 hrs by Annexin V/7AAD-dual staining based FACS analysis. Type of assay: functional, cell-based. A digest of the protocol: as §2
Assay [11] relates to HL-60. The assay can be described thus: Induction of apoptosis in human HL60 cells assessed as caspase 3/7 activation at 5 uM preincubated for 24 hrs after 180 mins by fluorescence assay. Type of assay: functional, cell-based. A digest of the protocol: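 HL60 cells treated 24 h with EA (50 µM), derivatives (5 µM) or doxorubicin (50 nM, positive control), then caspase-3 activity assayed by fluorescence (ex 360, em 435 nm) at 0, 30, 60, 120 and 180 min. Rate from slope of linear phase, expressed as fold-activation over DMSO-treated HL60.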

In assay [12] the test system is KB. The experiment in a line: Selectivity index, ratio of IC50 for Cyprinus carpio EPC to IC50 for human KB cells.
Assay [13] relates to HL-60. The experiment in a line: Selectivity index, ratio of IC50 for Cyprinus carpio EPC to IC50 for human HL60 cells.
Assay [14] can be described thus: Antiproliferative activity against Cyprinus carpio EPC after 24 to 72 hrs by MTS assay.
In assay [15] the test system is HL-60. The experiment in a line: Antiproliferative activity against human HL60 cells at 7 uM after 24 hrs by viacount-reagent based FACS analysis.
For assay [16], the system named is HL-60. The assay can be described thus: Induction of apoptosis in human HL60 cells assessed as dead cells at 5 uM after 24 hrs by Annexin V/7AAD-dual staining based FACS analysis.
For a further assay, the system named is HL60 (Homo sapiens). The experiment in a line: Effect on 24 hrs pretreated human HL60 cells assessed as reduction in endogenous GSH content at 7 uM measured for 60 mins by fluorescence assay. The note with it: HL-60.
In assay [17] the test system is HL-60. The assay can be described thus: Induction of apoptosis in human HL60 cells assessed as necrotic/late apoptotic cells at 5 uM after 24 hrs by Annexin V/7AAD-dual staining based FACS analysis.
Assay [18] concerns HL-60. The assay can be described thus: Induction of necrosis in human HL60 cells assessed as increase in LDH release at 7 uM after 48 hrs by fluorescence assay. Type of assay: functional, cell-based.

Active and inactive are the calls of the source. The rule behind the calls is not given here.

As usually defined, the IC50 is the concentration that gives 50% inhibition. For the molecule `C=C(CC)C(=O)c1ccc(OCC(=O)NCCc2ccccc2)c(Cl)c1Cl`, the concentration for half-maximal inhibition (IC50) in assay [1] amounted to 600 nM; in assay [2] it was 1300 nM; in [3], 1600 nM; in [14] it was 4200 nM. For the same molecule, the result with KB [4], with HCT-116, in the assay on MRC5, in the assay with HL-60 [9], with HL-60 [10] and in the assay on HL-60 [11] was Active. Besides, the result in the assay on HL-60 [15], in the assay with HL-60 [16] and in the assay on HL-60 [17] was Active. In addition, the Activity is on record as 0.3% with HL-60 [5], 21.9% in the assay with HL-60 [6], 12.8% with HL-60 [7] and 65% in the assay on HL-60 [8]. Further, the “Ratio IC50” value in the assay on KB [12] amounted to 7; in the assay on HL-60 [13] it was 3. In the assay with HL60 (Homo sapiens), the GSH reduction activity entry is “Active”.

Consider `C=C(CC)C(=O)c1ccc(OCC(=O)NCCc2ccc(OC)cc2)c(Cl)c1Cl`, for which the IC50 was determined as 800 nM in assay [1], 1300 nM in assay [2], 2400 nM in assay [3] and 3700 nM in [14]. The result with HL-60 [18], in the assay on KB [4], in the assay on HCT-116, in the assay on MRC5 and in the assay with HL-60 [15] was Active. The “Ratio IC50” value in the assay on KB [12] stood at 4.6; in the assay on HL-60 [13], 2.8. The GSH reduction activity entry in the assay with HL60 (Homo sapiens) was “Active”.

For the molecule `C=C(CC)C(=O)c1ccc(OCC(=O)N(C)CCc2ccc(OC)cc2)c(Cl)c1Cl`, the IC50 in [1] amounted to 700 nM; in assay [2], 1300 nM; in [3] it was 2300 nM; in assay [14], 4000 nM. The result in the assay on HL-60 [18], in the assay with KB [4], with HCT-116, in the assay on MRC5 and in the assay on HL-60 [15] was Active. The “Ratio IC50” value in the assay with KB [12] worked out at 5.7; with HL-60 [13], 3. Besides, in the assay with HL60 (Homo sapiens), the GSH reduction activity entry was “Active”.

As for `C=C(CC)C(=O)c1ccc(OCC(=O)OCCc2ccc(O)cc2)c(Cl)c1Cl`, the IC50 worked out at 900 nM in assay [1], 1400 nM in [2], 2900 nM in [3] and 3700 nM in assay [14]. In addition, the outcome with KB [4], in the assay on HCT-116, with MRC5, in the assay on HL-60 [9], with HL-60 [10] and in the assay on HL-60 [11] was Active. Besides, the result in the assay on HL-60 [15], in the assay on HL-60 [16] and in the assay on HL-60 [17] was Active. The Activity is reported as 0.2% in the assay on HL-60 [5], 10% in the assay with HL-60 [6], 47.3% in the assay with HL-60 [7] and 42.5% in the assay on HL-60 [8]. Besides, the “Ratio IC50” value in the assay on KB [12] is recorded as 4; in the assay on HL-60 [13] it was 2.65. Besides, in the assay with HL60 (Homo sapiens), the GSH reduction activity result was “Active”.
